For assay [1], the system named is RAW264.7. The assay is described as follows: Cytotoxicity against mouse RAW264.7 cells after 24 hrs by MTT assay in the presence of LPS. It counts as cell-based. Particulars: RAW264.7, 24 h.
The test system of assay [2] is RAW264.7. The assay is described as follows: Cytotoxicity against mouse RAW264.7 cells after 24 hrs by MTT assay in the absence of LPS. Format: cell-based. Particulars: RAW264.7, 24 h. In outline: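 RAW264.7 cells at 5 × 10⁴/well, exposed to a range of concentrations in serum-free medium for 24 h. MTT (5 mg/mL in saline) added for a further 4 h, formazan dissolved in DMSO, absorbance read at 540 nm. Viability expressed relative to the blank control.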

Assay [3] concerns the target T1, Nitric oxide synthase, inducible (Mus musculus, UniProt P29477).
T1 sequence (P29477 whole entry): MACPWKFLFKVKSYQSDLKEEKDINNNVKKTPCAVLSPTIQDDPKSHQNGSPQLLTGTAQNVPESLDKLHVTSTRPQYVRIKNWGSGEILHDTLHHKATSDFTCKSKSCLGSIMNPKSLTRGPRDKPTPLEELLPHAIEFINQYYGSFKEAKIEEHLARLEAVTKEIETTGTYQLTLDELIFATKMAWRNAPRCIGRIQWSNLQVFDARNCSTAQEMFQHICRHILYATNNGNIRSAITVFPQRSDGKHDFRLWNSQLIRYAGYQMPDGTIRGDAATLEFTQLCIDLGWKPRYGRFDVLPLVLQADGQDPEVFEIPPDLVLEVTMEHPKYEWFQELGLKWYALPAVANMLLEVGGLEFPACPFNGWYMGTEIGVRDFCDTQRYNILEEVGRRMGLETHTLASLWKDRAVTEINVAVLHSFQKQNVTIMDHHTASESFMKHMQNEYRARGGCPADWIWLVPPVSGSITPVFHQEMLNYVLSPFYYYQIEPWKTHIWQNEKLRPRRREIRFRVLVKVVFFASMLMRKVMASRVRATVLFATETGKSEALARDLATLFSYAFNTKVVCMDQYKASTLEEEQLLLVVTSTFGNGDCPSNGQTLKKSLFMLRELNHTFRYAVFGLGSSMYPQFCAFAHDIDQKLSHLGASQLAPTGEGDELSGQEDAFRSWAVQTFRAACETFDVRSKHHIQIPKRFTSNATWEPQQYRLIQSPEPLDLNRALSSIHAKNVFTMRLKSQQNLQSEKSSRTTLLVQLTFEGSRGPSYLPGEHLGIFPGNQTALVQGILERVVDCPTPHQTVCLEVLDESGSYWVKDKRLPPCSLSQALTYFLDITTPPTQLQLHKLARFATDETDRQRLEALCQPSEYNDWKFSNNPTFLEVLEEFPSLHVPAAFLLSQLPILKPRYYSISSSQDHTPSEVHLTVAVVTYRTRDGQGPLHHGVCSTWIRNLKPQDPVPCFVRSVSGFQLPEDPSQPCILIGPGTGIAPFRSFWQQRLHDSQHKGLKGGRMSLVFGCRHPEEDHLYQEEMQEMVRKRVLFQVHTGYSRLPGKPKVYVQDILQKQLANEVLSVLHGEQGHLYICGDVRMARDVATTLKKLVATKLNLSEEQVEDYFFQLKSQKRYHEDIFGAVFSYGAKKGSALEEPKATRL
The assay is described as follows: Inhibition of iNOS in mouse RAW264.7 cells assessed as inhibition of LPS-induced nitric oxide production for 2 hrs by DAF-FMDA dye based fluorometric assay. It counts as cell-based.

For assay [4], the system named is Mus musculus. The assay is described as follows: Antiinflammatory activity in ICR mouse assessed as decrease in carrageenan-induced paw edema at 10 mg/kg, ip administered 30 mins prior to carrageenan-challenge measured at 4 hrs relative to vehicle treated control. Format: functional. Particulars: route intraperitoneal. The method in brief:
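Male ICR mice dosed i.p. 30 min before subplantar injection of freshly prepared 1% carrageenan suspension into the right hind paw. Footpad thickness measured with a gauge caliper at 1, 2, 3, 4 and 5 h. Inhibition calculated from increase in paw thickness versus the control group; mean (SEM), n = 5.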
Background: In the carrageenan paw model, swelling and tenderness develop within hours.

Assay [5] deals with Rattus norvegicus. The assay can be described thus: Antiarthritic activity in Lewis rat adjuvant-induced arthritis model assessed as decrease in complete Freund's adjuvant-induced arthritis administered daily oral doses for 14 days post inflammation development signs. It counts as functional, organism-based. The method in brief:
(§1)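 Male Lewis rats, 12 weeks old, six per group, injected with CFA at the tail base. Vehicle (2% Tween 80/0.5% methylcellulose) given orally for 7 d until full joint inflammation, then randomized and dosed orally daily for 14 d at 10 or 25 mg/kg. Arthritis scored daily on hind paw erythema, swelling, joint tenderness, movement and posture. Body weight tracked; means ± S.E.M.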

Assay [6] deals with Rattus norvegicus. The assay can be described thus: Antiarthritic activity in Lewis rat adjuvant-induced arthritis model assessed as decrease in complete Freund's adjuvant-induced weight loss administered daily oral doses for 14 days post inflammation development signs. Format: functional, organism-based. The method in brief: as §1
The test system of assay [7] is Rattus norvegicus. The assay is described as follows: Antiarthritic activity in Lewis rat adjuvant-induced arthritis model assessed as decrease in complete Freund's adjuvant-induced suppression of histopathological changes at 25 mg/kg/day, po for 14 days post inflammation development signs by Hematoxylin and eosin staining. It counts as functional, organism-based. In outline:
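CFA-induced arthritis in male Lewis rats, dosed orally each day for 14 d after a 7 d vehicle lead-in. Animals sacrificed, foot pads fixed in neutral buffered formal saline and embedded in paraffin. 5 µm sections stained with H&E and examined under the microscope.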

Structures are written as SMILES. Activity calls are given as the source filed them. The calls are words filed in the database; no cut-off is given here. A value given as a limit tells only on which side of the number the result lay.

Usually IC50 stands for the concentration that gives 50% inhibition. The inhibition in vivo is the percentage by which the read-out fell short of the control.

As for `CC1(C)C=Cc2c(ccc(C(=O)/C=C/c3ccc(Br)cc3)c2O)O1`, the results for the IC50 in assay [1], in assay [2] and in assay [3] were greater than 80 µM, greater than 80 µM and 17.8 µM, respectively. The inhibition in vivo at 10 mg/kg in assay [4] was determined as 27.6%.
`COc1ccc(/C=C/C(=O)c2ccc3c(c2O)C=CC(C)(C)O3)cc1OC`: in assay [5], the inhibition entry is “Dose-dependent effect”. Moreover, the half-maximal inhibitory concentration (IC50) in assay [1] is greater than 80 µM; in assay [2] it was greater than 80 µM; in assay [3] it was 7.9 µM. In addition, the inhibition result in assay [6] and in assay [7] was “Active” in each case. Besides, the inhibition in vivo at 10 mg/kg in assay [4] was determined as 52.4%.
As for `CC1(C)C=Cc2c(ccc(C(=O)/C=C/c3cccc(F)c3)c2O)O1`, the 50% inhibitory concentration (IC50) in assay [1] is greater than 80 µM; in assay [2], greater than 80 µM; in assay [3], 5.4 µM. The inhibition in vivo at 10 mg/kg in assay [4] worked out at 9%.
Regarding `COc1cc(/C=C/C(=O)c2ccc3c(c2O)C=CC(C)(C)O3)cc(OC)c1OC`, the IC50 in assay [1] is greater than 80 µM; in assay [2], greater than 80 µM; in assay [3], 6.2 µM. The inhibition in vivo at 10 mg/kg in assay [4] was determined as 34.4%.
As for `COc1ccc2c(c1)c(CC(=O)O)c(C)n2C(=O)c1ccc(Cl)cc1` [INDOMETHACIN], the IC50 is greater than 80 µM in assay [1], greater than 80 µM in assay [2] and 20 µM in assay [3]. Also, the inhibition in vivo at 10 mg/kg in assay [4] amounted to 45.8%.

Source of the values: ChEMBL document CHEMBL2040708, “Rational design, synthesis, and pharmacological properties of pyranochalcone derivatives as potent anti-inflammatory agents” (Eur J Med Chem, 2012).
